Source: ChEMBL document CHEMBL1123844, “Synthesis of new antiinflammatory steroidal 20-carboxamides: (20R)- and (20S)-21-(N-substituted amino)-11 beta,17,20-trihydroxy-3,21-dioxo-1,4- pregnadiene” (J Med Chem, 1987)

Organism: Rattus norvegicus
Assay: Compound was evaluated for antiinflammatory activity in granuloma bioassay and measured as body weight gain
Assay type: functional
Procedure, shortened: (§1)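 Male Sprague–Dawley rats (100–200 g), acclimated 1 week under controlled lighting. Each rat got one cotton pellet (35 ± 1 mg) loaded with 2 mg steroid in acetone and one vehicle pellet; controls got two vehicle pellets. Rats were killed 7 days later. Readouts: thymus and adrenal weights, initial/final body weight, plasma corticosterone by 3H radioimmunoassay of cardiac blood. Mean ± SEM, n=6, Student's t test.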

| Compound | Body weight gain |
| --- | --- |
| CNC(=O)[C@@H](O)[C@@]1(O)CC[C@H]2[C@@H]3CCC4=CC(=O)C=C[C@]4(C)[C@H]3[C@@H](O)C[C@@]21C | 55 g |
| CNC(=O)[C@H](O)[C@@]1(O)CC[C@H]2[C@@H]3CCC4=CC(=O)C=C[C@]4(C)[C@H]3[C@@H](O)C[C@@]21C | 46 g |
| CCCNC(=O)[C@H](O)[C@@]1(O)CC[C@H]2[C@@H]3CCC4=CC(=O)C=C[C@]4(C)[C@H]3[C@@H](O)C[C@@]21C | 30.2 g |
| C[C@]12C=CC(=O)C=C1CC[C@@H]1[C@@H]2[C@@H](O)C[C@@]2(C)[C@H]1CC[C@]2(O)[C@@H](O)C(=O)NCc1ccccc1 | 42 g |
| C[C@]12C=CC(=O)C=C1CC[C@@H]1[C@@H]2[C@@H](O)C[C@@]2(C)[C@H]1CC[C@]2(O)[C@H](O)C(=O)NCc1ccccc1 | 55.7 g |

Organism: Rattus norvegicus
Assay: Evaluated for antiinflammatory activity in granuloma bioassay and expressed as relative adrenal weight
Assay type: functional
Procedure, shortened: as §1

| Compound | Relative adrenal weight |
| --- | --- |
| CNC(=O)[C@@H](O)[C@@]1(O)CC[C@H]2[C@@H]3CCC4=CC(=O)C=C[C@]4(C)[C@H]3[C@@H](O)C[C@@]21C | 16.7 mg 100g-1 |
| CNC(=O)[C@H](O)[C@@]1(O)CC[C@H]2[C@@H]3CCC4=CC(=O)C=C[C@]4(C)[C@H]3[C@@H](O)C[C@@]21C | 14 mg 100g-1 |
| CCCNC(=O)[C@H](O)[C@@]1(O)CC[C@H]2[C@@H]3CCC4=CC(=O)C=C[C@]4(C)[C@H]3[C@@H](O)C[C@@]21C | 13.1 mg 100g-1 |
| C[C@]12C=CC(=O)C=C1CC[C@@H]1[C@@H]2[C@@H](O)C[C@@]2(C)[C@H]1CC[C@]2(O)[C@@H](O)C(=O)NCc1ccccc1 | 12.4 mg 100g-1 |
| C[C@]12C=CC(=O)C=C1CC[C@@H]1[C@@H]2[C@@H](O)C[C@@]2(C)[C@H]1CC[C@]2(O)[C@H](O)C(=O)NCc1ccccc1 | 11.8 mg 100g-1 |

Organism: Rattus norvegicus
Assay: Evaluated for antiinflammatory activity in granuloma bioassay and expressed as relative thymus weight
Assay type: functional
Procedure, shortened: as §1

| Compound | Relative thymus weight |
| --- | --- |
| CNC(=O)[C@@H](O)[C@@]1(O)CC[C@H]2[C@@H]3CCC4=CC(=O)C=C[C@]4(C)[C@H]3[C@@H](O)C[C@@]21C | 247 mg 100g-1 |
| CNC(=O)[C@H](O)[C@@]1(O)CC[C@H]2[C@@H]3CCC4=CC(=O)C=C[C@]4(C)[C@H]3[C@@H](O)C[C@@]21C | 116.4 mg 100g-1 |
| CCCNC(=O)[C@H](O)[C@@]1(O)CC[C@H]2[C@@H]3CCC4=CC(=O)C=C[C@]4(C)[C@H]3[C@@H](O)C[C@@]21C | 88.5 mg 100g-1 |
| C[C@]12C=CC(=O)C=C1CC[C@@H]1[C@@H]2[C@@H](O)C[C@@]2(C)[C@H]1CC[C@]2(O)[C@@H](O)C(=O)NCc1ccccc1 | 167.1 mg 100g-1 |
| C[C@]12C=CC(=O)C=C1CC[C@@H]1[C@@H]2[C@@H](O)C[C@@]2(C)[C@H]1CC[C@]2(O)[C@H](O)C(=O)NCc1ccccc1 | 264.2 mg 100g-1 |

Organism: Rattus norvegicus
Assay: Tested for inhibition of formation of granulation tissue around the cotton pellet treated with steroid
Assay type: functional
Set-up: concentration or dose not given beside the values
Procedure, shortened: (§2)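 Male Sprague–Dawley rats (100–200 g). Before implantation, the right cotton pellet (35 ± 1 mg) received 2 mg steroid in acetone and the left pellet vehicle only; controls had two vehicle pellets. After 7 days, pellets with granulation tissue were dried at 60 °C for 48 h and weighed. Net dry weight, mean ± SEM, n=6; % inhibition vs vehicle group.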

| Compound | Inhibition |
| --- | --- |
| CNC(=O)[C@@H](O)[C@@]1(O)CC[C@H]2[C@@H]3CCC4=CC(=O)C=C[C@]4(C)[C@H]3[C@@H](O)C[C@@]21C | 21.1% |
| CNC(=O)[C@H](O)[C@@]1(O)CC[C@H]2[C@@H]3CCC4=CC(=O)C=C[C@]4(C)[C@H]3[C@@H](O)C[C@@]21C | 75.5% |
| CCCNC(=O)[C@H](O)[C@@]1(O)CC[C@H]2[C@@H]3CCC4=CC(=O)C=C[C@]4(C)[C@H]3[C@@H](O)C[C@@]21C | 69.3% |
| C[C@]12C=CC(=O)C=C1CC[C@@H]1[C@@H]2[C@@H](O)C[C@@]2(C)[C@H]1CC[C@]2(O)[C@@H](O)C(=O)NCc1ccccc1 | 69.3% |
| C[C@]12C=CC(=O)C=C1CC[C@@H]1[C@@H]2[C@@H](O)C[C@@]2(C)[C@H]1CC[C@]2(O)[C@H](O)C(=O)NCc1ccccc1 | 20.9% |

Organism: Rattus norvegicus
Assay: Compound was evaluated for antiinflammatory activity in granuloma bioassay and measured as plasma corticosterone weight
Assay type: functional, organism-based
Procedure, shortened: as §1

| Compound | Plasma corticosterone |
| --- | --- |
| CNC(=O)[C@@H](O)[C@@]1(O)CC[C@H]2[C@@H]3CCC4=CC(=O)C=C[C@]4(C)[C@H]3[C@@H](O)C[C@@]21C | 291 ng/mL |
| CNC(=O)[C@H](O)[C@@]1(O)CC[C@H]2[C@@H]3CCC4=CC(=O)C=C[C@]4(C)[C@H]3[C@@H](O)C[C@@]21C | 321 ng/mL |
| CCCNC(=O)[C@H](O)[C@@]1(O)CC[C@H]2[C@@H]3CCC4=CC(=O)C=C[C@]4(C)[C@H]3[C@@H](O)C[C@@]21C | 236 ng/mL |
| C[C@]12C=CC(=O)C=C1CC[C@@H]1[C@@H]2[C@@H](O)C[C@@]2(C)[C@H]1CC[C@]2(O)[C@@H](O)C(=O)NCc1ccccc1 | 101 ng/mL |
| C[C@]12C=CC(=O)C=C1CC[C@@H]1[C@@H]2[C@@H](O)C[C@@]2(C)[C@H]1CC[C@]2(O)[C@H](O)C(=O)NCc1ccccc1 | 298 ng/mL |

Organism: Rattus norvegicus
Assay: Tested for inhibition of formation of granulation tissue around the cotton pellet treated with steroid and expressed as net dry weight
Assay type: functional
Procedure, shortened: as §2

| Compound | Net dry weight |
| --- | --- |
| CNC(=O)[C@@H](O)[C@@]1(O)CC[C@H]2[C@@H]3CCC4=CC(=O)C=C[C@]4(C)[C@H]3[C@@H](O)C[C@@]21C | 61.6 mg |
| CNC(=O)[C@H](O)[C@@]1(O)CC[C@H]2[C@@H]3CCC4=CC(=O)C=C[C@]4(C)[C@H]3[C@@H](O)C[C@@]21C | 18.9 mg |
| CCCNC(=O)[C@H](O)[C@@]1(O)CC[C@H]2[C@@H]3CCC4=CC(=O)C=C[C@]4(C)[C@H]3[C@@H](O)C[C@@]21C | 23.9 mg |
| C[C@]12C=CC(=O)C=C1CC[C@@H]1[C@@H]2[C@@H](O)C[C@@]2(C)[C@H]1CC[C@]2(O)[C@@H](O)C(=O)NCc1ccccc1 | 24 mg |
| C[C@]12C=CC(=O)C=C1CC[C@@H]1[C@@H]2[C@@H](O)C[C@@]2(C)[C@H]1CC[C@]2(O)[C@H](O)C(=O)NCc1ccccc1 | 61.6 mg |

Organism: Rattus norvegicus
Assay: Tested for inhibition of formation of granulation tissue around the cotton pellet untreated with steroid
Assay type: functional
Set-up: concentration or dose not given beside the values
Procedure, shortened: as §2

| Compound | Inhibition |
| --- | --- |
| CNC(=O)[C@@H](O)[C@@]1(O)CC[C@H]2[C@@H]3CCC4=CC(=O)C=C[C@]4(C)[C@H]3[C@@H](O)C[C@@]21C | -4.5% |
| CNC(=O)[C@H](O)[C@@]1(O)CC[C@H]2[C@@H]3CCC4=CC(=O)C=C[C@]4(C)[C@H]3[C@@H](O)C[C@@]21C | 48.6% |
| CCCNC(=O)[C@H](O)[C@@]1(O)CC[C@H]2[C@@H]3CCC4=CC(=O)C=C[C@]4(C)[C@H]3[C@@H](O)C[C@@]21C | 41.2% |
| C[C@]12C=CC(=O)C=C1CC[C@@H]1[C@@H]2[C@@H](O)C[C@@]2(C)[C@H]1CC[C@]2(O)[C@@H](O)C(=O)NCc1ccccc1 | 38.9% |
| C[C@]12C=CC(=O)C=C1CC[C@@H]1[C@@H]2[C@@H](O)C[C@@]2(C)[C@H]1CC[C@]2(O)[C@H](O)C(=O)NCc1ccccc1 | 5.2% |

Test system: Rattus norvegicus
Assay: Tested for topical antiinflammatory activity in the croton oil ear edema assay and was expressed as mean change in ear thickness of rats
Assay type: functional
Procedure, shortened: (§3)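 Male Sprague–Dawley rats (100–200 g), acclimated 1 week. Baseline ear thickness was measured. Steroid at 0.75 mg/ear went to both ears, then 30 min later 50 μL 5% croton oil in acetone. Thickness was remeasured at 5 h. Mean change ± SEM, n=5; % inhibition vs vehicle controls, Student's t test.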

| Compound | Mean change |
| --- | --- |
| CNC(=O)[C@@H](O)[C@@]1(O)CC[C@H]2[C@@H]3CCC4=CC(=O)C=C[C@]4(C)[C@H]3[C@@H](O)C[C@@]21C | 0.349 mm |
| CNC(=O)[C@H](O)[C@@]1(O)CC[C@H]2[C@@H]3CCC4=CC(=O)C=C[C@]4(C)[C@H]3[C@@H](O)C[C@@]21C | 0.307 mm |
| CCCNC(=O)[C@H](O)[C@@]1(O)CC[C@H]2[C@@H]3CCC4=CC(=O)C=C[C@]4(C)[C@H]3[C@@H](O)C[C@@]21C | 0.311 mm |
| C[C@]12C=CC(=O)C=C1CC[C@@H]1[C@@H]2[C@@H](O)C[C@@]2(C)[C@H]1CC[C@]2(O)[C@@H](O)C(=O)NCc1ccccc1 | 0.265 mm |
| C[C@]12C=CC(=O)C=C1CC[C@@H]1[C@@H]2[C@@H](O)C[C@@]2(C)[C@H]1CC[C@]2(O)[C@H](O)C(=O)NCc1ccccc1 | 0.361 mm |

Organism: Rattus norvegicus
Assay: Tested for inhibition of formation of granulation tissue around the cotton pellet untreated with steroid and expressed as net dry weight
Assay type: functional
Procedure, shortened: as §2

| Compound | Net dry weight |
| --- | --- |
| CNC(=O)[C@@H](O)[C@@]1(O)CC[C@H]2[C@@H]3CCC4=CC(=O)C=C[C@]4(C)[C@H]3[C@@H](O)C[C@@]21C | 82.8 mg |
| CNC(=O)[C@H](O)[C@@]1(O)CC[C@H]2[C@@H]3CCC4=CC(=O)C=C[C@]4(C)[C@H]3[C@@H](O)C[C@@]21C | 40.8 mg |
| CCCNC(=O)[C@H](O)[C@@]1(O)CC[C@H]2[C@@H]3CCC4=CC(=O)C=C[C@]4(C)[C@H]3[C@@H](O)C[C@@]21C | 46.6 mg |
| C[C@]12C=CC(=O)C=C1CC[C@@H]1[C@@H]2[C@@H](O)C[C@@]2(C)[C@H]1CC[C@]2(O)[C@@H](O)C(=O)NCc1ccccc1 | 48.4 mg |
| C[C@]12C=CC(=O)C=C1CC[C@@H]1[C@@H]2[C@@H](O)C[C@@]2(C)[C@H]1CC[C@]2(O)[C@H](O)C(=O)NCc1ccccc1 | 75.2 mg |

Test system: Rattus norvegicus
Assay: Tested for topical antiinflammatory activity in the croton oil ear edema assay
Assay type: functional
Set-up: concentration or dose not given beside the values
Procedure, shortened: as §3

| Compound | Inhibition |
| --- | --- |
| CNC(=O)[C@@H](O)[C@@]1(O)CC[C@H]2[C@@H]3CCC4=CC(=O)C=C[C@]4(C)[C@H]3[C@@H](O)C[C@@]21C | 24.5% |
| CNC(=O)[C@H](O)[C@@]1(O)CC[C@H]2[C@@H]3CCC4=CC(=O)C=C[C@]4(C)[C@H]3[C@@H](O)C[C@@]21C | 33.5% |
| CCCNC(=O)[C@H](O)[C@@]1(O)CC[C@H]2[C@@H]3CCC4=CC(=O)C=C[C@]4(C)[C@H]3[C@@H](O)C[C@@]21C | 31.9% |
| C[C@]12C=CC(=O)C=C1CC[C@@H]1[C@@H]2[C@@H](O)C[C@@]2(C)[C@H]1CC[C@]2(O)[C@@H](O)C(=O)NCc1ccccc1 | 42.6% |
| C[C@]12C=CC(=O)C=C1CC[C@@H]1[C@@H]2[C@@H](O)C[C@@]2(C)[C@H]1CC[C@]2(O)[C@H](O)C(=O)NCc1ccccc1 | 21.9% |

Test system: not listed separately
Assay: Octanol- water partition coefficient was determined.

| Compound | Partition coefficient |
| --- | --- |
| CNC(=O)[C@@H](O)[C@@]1(O)CC[C@H]2[C@@H]3CCC4=CC(=O)C=C[C@]4(C)[C@H]3[C@@H](O)C[C@@]21C | 8.6 |
| CNC(=O)[C@H](O)[C@@]1(O)CC[C@H]2[C@@H]3CCC4=CC(=O)C=C[C@]4(C)[C@H]3[C@@H](O)C[C@@]21C | 10 |
| CCCNC(=O)[C@H](O)[C@@]1(O)CC[C@H]2[C@@H]3CCC4=CC(=O)C=C[C@]4(C)[C@H]3[C@@H](O)C[C@@]21C | 26.7 |
| C[C@]12C=CC(=O)C=C1CC[C@@H]1[C@@H]2[C@@H](O)C[C@@]2(C)[C@H]1CC[C@]2(O)[C@@H](O)C(=O)NCc1ccccc1 | 32.5 |
| C[C@]12C=CC(=O)C=C1CC[C@@H]1[C@@H]2[C@@H](O)C[C@@]2(C)[C@H]1CC[C@]2(O)[C@H](O)C(=O)NCc1ccccc1 | 30 |
